According to ChEMBL document CHEMBL1134217, “Addressing the stability of C-capped dipeptide efflux pump inhibitors that potentiate the activity of levofloxacin in Pseudomonas aeruginosa” (Bioorg Med Chem Lett, 2001):
≈ marks a conversion by molar mass, not a printed value. Peptide text beside a SMILES is read from it.

Legend:
[1] = Stability in rat serum measured as % recovery at 5 min; assay type: ADME; conditions: read-out: Recovery
How it was run: (§1)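 Compounds were incubated in rat serum at 37 °C, with a parallel incubation in H₂O as control. At each time point, 70% trichloroacetic acid and CH₃CN were added dropwise. Unchanged compound was quantified by HPLC and reported as % recovery, averaged from two or more experiments.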

[2] = Stability in rat serum measured as % recovery at 10 min; assay type: ADME; conditions: read-out: Recovery; how it was run: as §1
Pseudomonas aeruginosa [3] = assay: Minimum inhibitory concentration required to inhibit growth of PAM 1032 strain of Pseudomonas aeruginosa that over expresses MexAB-Opr M efflux pump; assay type: functional
How it was run: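 Intrinsic antibacterial activity was checked by measuring the MIC of the efflux pump inhibitor alone, without levofloxacin, against P. aeruginosa PAM 1032, which overexpresses MexAB-OprM.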

[4] = Stability in rat serum measured as % recovery at 3 min; assay type: ADME; conditions: read-out: Recovery; how it was run: as §1
Pseudomonas aeruginosa [5] = assay: Minimum concentration of compound required to reduce the MIC of levofloxacin 8-fold in PAM 1032 strain of Pseudomonas aeruginosa that over expresses MexAB-OprM efflux pump; assay type: functional
How it was run: (§2)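 Levofloxacin MICs were measured on PAM 1032 (MexAB-OprM overexpressor) with and without efflux pump inhibitor. MPC₈ is the lowest inhibitor concentration that cuts the levofloxacin MIC 8-fold.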

[6] = Stability in rat serum measured as % recovery at 1 min; assay type: ADME; conditions: read-out: Recovery; how it was run: as §1
Pseudomonas aeruginosa [7] = assay: Compound was evaluated in PAM 1032 strain of Pseudomonas aeruginosa for its effect on levofloxacin ( 5 ug/mL) potentiation; assay type: functional
How it was run: (§3)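 Levofloxacin MIC read against P. aeruginosa PAM 1032, a laboratory strain overexpressing the MexAB-OprM pump, with the efflux pump inhibitor held at fixed levels of […].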

Pseudomonas aeruginosa [8] = assay: Compound was evaluated in PAM 1032 strain of Pseudomonas aeruginosa for its effect on levofloxacin (20 ug/mL) potentiation; assay type: functional; how it was run: as §3
Pseudomonas aeruginosa [9] = assay: Compound was evaluated in PAM 1032 strain of Pseudomonas aeruginosa for its effect on levofloxacin (ug/mL) potentiation; assay type: functional; how it was run: as §3
Pseudomonas aeruginosa [10] = assay: Compound was evaluated in PAM 1032 strain of Pseudomonas aeruginosa for its effect on levofloxacin (40 ug/mL) potentiation; assay type: functional; how it was run: as §3
Pseudomonas aeruginosa [11] = assay: Compound was evaluated in PAM 1032 strain of Pseudomonas aeruginosa for its effect on levofloxacin ( 10 ug/mL) potentiation; assay type: functional; how it was run: as §3
[12] = Stability in rat serum measured as % recovery at 2 hr; assay type: ADME; conditions: read-out: Recovery
How it was run: (§4)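 Incubated at 37 °C in rat serum for the stated time, in parallel with a water control. Samples quenched dropwise with 70% trichloroacetic acid plus acetonitrile, then analysed by HPLC. Value is % recovery of unchanged compound, averaged over two or more experiments. Phe-Arg-β-naphthylamine (MC-207,110) served as positive control.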

Pseudomonas aeruginosa [13] = assay: Minimum concentration of compound required to reduce the MIC of levofloxacin 8-fold in PAM 1032 strain of Pseudomonas aeruginosa tha over expresses MexAB-Opr M efflux pump; assay type: functional; how it was run: as §2
[14] = Stability in rat serum measured as % recovery at 5 mins; assay type: ADME; conditions: read-out: Recovery; how it was run: as §4
[15] = Stability in rat serum measured as % recovery at 10 mins; assay type: ADME; conditions: read-out: Recovery; how it was run: as §4
[16] = Stability in rat serum measured as % recovery at 3 mins; assay type: ADME; conditions: read-out: Recovery; how it was run: as §4

Work on NCCC[C@H](NC(=O)[C@@H](N)Cc1ccccc1)C(=O)Nc1ccc2ccccc2c1 yielded a remaining at 5 min [1] of 64%, a remaining at 10 min [2] of 36% and an MIC (Pseudomonas aeruginosa [3]) of 512 µg/mL (≈ 1270 µM). It also gave a remaining at 0.05 h [4] of 80%, an MPC (Pseudomonas aeruginosa [5]) of 5 µg/mL and a remaining at 1 min [6] of 100%.

With CN(C(=O)[C@@H](N)Cc1ccccc1)[C@@H](CCCN)C(=O)Nc1ccc2ccccc2c1.O=C(O)C(F)(F)F.O=C(O)C(F)(F)F the remaining at 5 min [1] was 100%, the remaining at 10 min [2] was 97% and the MIC (Pseudomonas aeruginosa [3]) was 256 µg/mL. For the same compound, the remaining at 0.05 h [4] was 99%, the MPC (Pseudomonas aeruginosa [5]) was 5 µg/mL and the remaining at 1 min [6] was 100%.

With NCCC[C@H](N)C(=O)N[C@@H](Cc1ccccc1)C(=O)Nc1ccc2ccccc2c1 the remaining at 5 min [1] was 76%, the remaining at 10 min [2] was 38% and the MIC (Pseudomonas aeruginosa [3]) was 512 µg/mL (≈ 1270 µM). The remaining at 0.05 h [4] was 87%, the MPC (Pseudomonas aeruginosa [5]) was 10 µg/mL and the remaining at 1 min [6] was 100%.

NCCC[C@H](N)C(=O)N[C@@H](CCc1ccccc1)C(=O)Nc1cnc2ccccc2c1 showed an MIC (Pseudomonas aeruginosa [7]) of 4 µg/mL, an MIC (Pseudomonas aeruginosa [8]) of 0.06 µg/mL and an MPC (Pseudomonas aeruginosa [5]) of 10 µg/mL. The MIC (Pseudomonas aeruginosa [9]) was 4 µg/mL, the MIC (Pseudomonas aeruginosa [10]) was 0.015 µg/mL and the MIC (Pseudomonas aeruginosa [11]) was 0.5 µg/mL.

NCCC[C@H](N)C(=O)N[C@H](CCc1ccccc1)C(=O)Nc1cnc2ccccc2c1 showed an MIC (Pseudomonas aeruginosa [7]) of 2 µg/mL, an MIC (Pseudomonas aeruginosa [8]) of 0.5 µg/mL and an MPC (Pseudomonas aeruginosa [5]) of 20 µg/mL. It also gave an MIC (Pseudomonas aeruginosa [9]) of 4 µg/mL, an MIC (Pseudomonas aeruginosa [10]) of 0.125 µg/mL and an MIC (Pseudomonas aeruginosa [11]) of 1 µg/mL.

Work on NCCC[C@@H](N)C(=O)N[C@H](CCc1ccccc1)C(=O)Nc1cnc2ccccc2c1 yielded an MIC (Pseudomonas aeruginosa [7]) of 4 µg/mL, an MIC (Pseudomonas aeruginosa [8]) of 0.125 µg/mL and an MPC (Pseudomonas aeruginosa [5]) of 20 µg/mL. For the same compound, the MIC (Pseudomonas aeruginosa [9]) was 4 µg/mL, the MIC (Pseudomonas aeruginosa [10]) was 0.125 µg/mL and the MIC (Pseudomonas aeruginosa [11]) was 2 µg/mL.

Work on NCCC[C@H](NC(=O)[C@@H](N)CCc1ccccc1)C(=O)Nc1cnc2ccccc2c1 yielded an MIC (Pseudomonas aeruginosa [7]) of 1 µg/mL, an MIC (Pseudomonas aeruginosa [8]) of 0.03 µg/mL and an MPC (Pseudomonas aeruginosa [5]) of 10 µg/mL. For the same compound, the MIC (Pseudomonas aeruginosa [9]) was 4 µg/mL, the MIC (Pseudomonas aeruginosa [10]) was 0.03 µg/mL and the MIC (Pseudomonas aeruginosa [11]) was 0.06 µg/mL.

NCCC[C@@H](N)C(=O)N[C@@H](CCc1ccccc1)C(=O)Nc1cnc2ccccc2c1 showed a remaining at 5 min [1] of 98%, an MIC (Pseudomonas aeruginosa [7]) of 1 µg/mL and a remaining at 10 min [2] of 100%. For the same compound, the MIC (Pseudomonas aeruginosa [3]) was > 512 µg/mL, the MIC (Pseudomonas aeruginosa [8]) was 0.03 µg/mL and the remaining at 2 h [12] was 95%. For the same compound, the remaining at 0.05 h [4] was 98%, the MPC (Pseudomonas aeruginosa [13]) was 10 µg/mL and the MPC (Pseudomonas aeruginosa [5]) was 10 µg/mL. For the same compound, the MIC (Pseudomonas aeruginosa [9]) was 4 µg/mL, the MIC (Pseudomonas aeruginosa [10]) was 0.015 µg/mL and the MIC (Pseudomonas aeruginosa [11]) was 0.125 µg/mL. The remaining at 1 min [6] was 100%.

With N=C(N)NCCC[C@H](NC(=O)[C@@H](N)Cc1ccccc1)C(=O)Nc1ccc2ccccc2c1 [PABETAN] (HELM PEPTIDE1{F.R.[c1ccc2cc(N[*:1])ccc2c1]}$$$$V2.0) the remaining at 5 min [14] was 55%, the remaining at 10 min [15] was 25% and the MIC (Pseudomonas aeruginosa [3]) was > 512 µg/mL. The remaining at 2 h [12] was 0%, the MPC (Pseudomonas aeruginosa [5]) was 10 µg/mL and the remaining at 0.05 h [16] was 73%. It also gave a remaining at 1 min [6] of 100%.
